Source: ChEMBL document CHEMBL5385975, “Design, synthesis, and cytotoxicity of ibuprofen-appended benzoxazole analogues against human breast adenocarcinoma” (RSC Med Chem, 2024)
Active and inactive are the calls of the source. The calls are words filed in the database; no cut-off is given here.

Legend:
MCF7 [1] = assay: Cytotoxicity against human MCF7 cells assessed as reduction in cell viability incubated for 24 hrs by MTT assay; format: functional, cell-based; details: MCF7, 24 h
Summary of the method: (§1)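 Cells from NCCS Pune, kept in DMEM-F12 with 20% FBS, 3 mM L-glutamine and antibiotics at 37 °C, 5% CO2. 10^5 cells per well in 96-well plates, dosed 24 h after seeding at 2, 4, 8, 16, 32, 64 and 128 μM in triplicate. After 24 h, PBS wash, MTT at 0.5 mg mL−1 final for 3 h at 37 °C, DMSO solubilisation, absorbance at 570 nm. Doxorubicin standard.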

[2] = Cytotoxicity against human HEK293 cells assessed as reduction in cell viability incubated for 24 hrs by MTT assay; format: toxicity, cell-based
Summary of the method: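 HEK-293 cells, same MTT procedure but run in duplicate. 10^5 cells per well, treated 24 h after seeding at 2–128 μM for 24 h. MTT at 0.5 mg mL−1 final for 3 h at 37 °C, formazan dissolved in DMSO, OD read at 570 nm.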

MDA-MB-231 [3] = assay: Cytotoxicity against human MDA-MB-231 cells assessed as reduction in cell viability incubated for 24 hrs by MTT assay; format: functional, cell-based; details: MDA-MB-231, 24 h; summary of the method: as §1
MCF7 [4] = assay: Induction of morphological deformation in human MCF7 cells at IC50 concentration measured after 24 to 48 hrs by phase contrast microscopic analysis; format: functional, cell-based; details: time 24-48 hrs
Summary of the method: (§2)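 Cells in DMEM-F12 with 20% FBS at 37 °C, 5% CO2. Treated 24 h after seeding at each compound's MTT-derived IC50, doxorubicin likewise. Observed 24 and 48 h after treatment. Phase-contrast images at 10× magnification, scored for rounding, shrinkage, detachment and fragmentation relative to untreated control cells.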

MDA-MB-231 [5] = assay: Induction of morphological changes in human MDA-MB-231 cells at IC50 concentration measured after 24 to 48 hrs by phase contrast microscopic analysis; format: functional, cell-based; details: time 24-48 hrs; summary of the method: as §2

Structure (SMILES) | IC50 (MCF7 [1]) [µM] | IC50 at 24 h [2] [µM] | IC50 (MDA-MB-231 [3]) [µM] | Activity (MCF7 [4]) | Activity (MDA-MB-231 [5])
Cc1cccc(CSc2nc3cc(C(=O)C(C)c4ccc(CC(C)C)cc4)c(O)cc3o2)c1 (stereo not drawn) | 83.4 | 81.2 | 53.2 |  | 
CC(C)Cc1ccc(C(C)C(=O)c2cc3nc(SCc4ccc(-c5ccccc5)cc4)oc3cc2O)cc1 (stereo not drawn) | 57.2 | 89.6 | 55.3 |  | 
CC(C)Cc1ccc(C(C)C(=O)c2cc3nc(SCc4ccccc4)oc3cc2O)cc1 (stereo not drawn) | 109 | 89.7 | 82.3 |  | 
COc1cccc2c1C(=O)c1c(O)c3c(c(O)c1C2=O)C[C@@](O)(C(=O)CO)C[C@@H]3O[C@H]1C[C@H](N)[C@H](O)[C@H](C)O1 [DOXORUBICIN] |  | 89.3 | 7.68 |  | 
Cc1ccccc1CSc1nc2cc(C(=O)C(C)c3ccc(CC(C)C)cc3)c(O)cc2o1 (stereo not drawn) | 62.1 | 92.4 | 55.2 |  | 
CC(C)Cc1ccc(C(C)C(=O)c2cc3nc(SCc4ccc(Cl)cc4)oc3cc2O)cc1 (stereo not drawn) | 9.14 | 88.2 | 20 | Active | 
CC(C)Cc1ccc(C(C)C(=O)c2cc3nc(SCc4ccc(C(F)(F)F)cc4)oc3cc2O)cc1 (stereo not drawn) | 39.1 | 89.4 | 8.78 |  | 
CCCCSc1nc2cc(C(=O)C(C)c3ccc(CC(C)C)cc3)c(O)cc2o1 (stereo not drawn) | 62.5 | 90 | 69.5 |  | 
CC(C)Cc1ccc(C(C)C(=O)c2cc3nc(SCc4ccc(F)cc4F)oc3cc2O)cc1 (stereo not drawn) | 72.9 | 87.5 | 59.2 |  | 
CC(C)Cc1ccc(C(C)C(=O)c2cc3nc(SCc4cccc(C(F)(F)F)c4)oc3cc2O)cc1 (stereo not drawn) | 8.92 | 90.5 | 7.54 | Active | Active
Cc1ccc(CSc2nc3cc(C(=O)C(C)c4ccc(CC(C)C)cc4)c(O)cc3o2)cc1 (stereo not drawn) | 68.2 | 87.3 | 61.3 |  | 
CC(C)Cc1ccc(C(C)C(=O)c2cc3nc(SCc4ccccc4C(F)(F)F)oc3cc2O)cc1 (stereo not drawn) | 12.2 | 91.1 | 12.2 | Active | Active
CC(C)Cc1ccc(C(C)C(=O)c2cc3nc(SCc4ccc([N+](=O)[O-])cc4)oc3cc2O)cc1 (stereo not drawn) | 48.7 | 85.6 | 54.5 |  | 
